Experimental data from ChEMBL document CHEMBL1148785, “Second generation tetrahydroquinoline-based protein farnesyltransferase inhibitors as antimalarials” (J Med Chem, 2007).
pEC50, pIC50: −log10 of the molar value.

What was measured:
Plasmodium falciparum [1] = experiment: Inhibition of Plasmodium falciparum protein farnesyltransferase at 50 nM by scintillation proximity assay
Plasmodium falciparum [2] = experiment: Inhibition of Plasmodium falciparum protein farnesyltransferase at 5 nM by scintillation proximity assay
Plasmodium falciparum [3] = experiment: Antimalarial activity against Plasmodium falciparum 3D7; assay type: functional; conditions: Plasmodium falciparum, 3D7; read-out: ED50 (the source's name)
In short: (§1)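 Asynchronous culture in type A+ erythrocytes at 0.5% parasitemia and 0.5% hematocrit, grown in RPMI-1640 with 20% heat-inactivated human A+ plasma. Compound was serially diluted from a top final 5 µM, with DMSO vehicle as 100% growth. Plates ran 48 h at 37 °C under 5% CO2/5% O2/90% N2, then [3H]-hypoxanthine (0.3 µCi) for 24 h. Filter-harvested counts were corrected for the uninfected-RBC background. ED50 by linear regression; duplicates averaged.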

Plasmodium falciparum [4] = experiment: Antimalarial activity against Plasmodium falciparum K1; assay type: functional; conditions: Plasmodium falciparum, K1; read-out: ED50 (the source's name); in short: as §1
[5] = target: Protein farnesyltransferase (Rattus norvegicus); experiment: Inhibition of protein farnesyltransferase
Plasmodium falciparum [6] = experiment: Inhibition of Plasmodium falciparum protein farnesyltransferase at 0.5 nM by scintillation proximity assay
[7] = Inhibition of Plasmodium falciparum protein farnesyltransferase by scintillation proximity assay

inhibition (Plasmodium falciparum [1]) | inhibition (Plasmodium falciparum [2]) | pEC50 (Plasmodium falciparum [3]) | pEC50 (Plasmodium falciparum [4]) | pIC50 [5] | inhibition (Plasmodium falciparum [6]) | pIC50 [7] | Compound
53% | 4% | 5.52 | 5.52 | 8.00 | – | – | Cn1cncc1CN1CC(N(Cc2cc3nsnc3cc2Cl)S(=O)(=O)c2ccccn2)Cc2cc(C#N)ccc21 (stereo not drawn)
94% | 20% | 6.82 | 6.48 | 7.80 | 63% | 8.15 | Cn1cncc1CN1CC(N(CC2CCN(C(=O)c3ccccc3)CC2)S(=O)(=O)c2ccccn2)Cc2cc(C#N)ccc21 (stereo not drawn)
66% | 19% | < 5.30 | < 5.30 | 8.32 | 0% | – | Cn1cnc(S(=O)(=O)N(Cc2ccc(C(=O)O)cc2)C2Cc3cc(C#N)ccc3N(Cc3cncn3C)C2)c1 (stereo not drawn)
100% | 39% | 7.94 | 8.00 | – | 94% | 9.12 | Cn1cncc1CN1CC(N(CC2CCN(C(=O)C3CC3)CC2)S(=O)(=O)c2ccccn2)Cc2cc(C#N)ccc21 (stereo not drawn)
15% | 14% | < 5.30 | < 5.30 | – | 10% | 6.10 | Cn1cncc1CN1CC(N(CC(=O)NC(C)(C)C)S(=O)(=O)c2c[nH]cn2)Cc2cc(C#N)ccc21 (stereo not drawn)
65% | 6% | < 5.30 | < 5.30 | 6.98 | 0% | – | Cn1cnc(S(=O)(=O)N(CC2CCNCC2)C2Cc3cc(C#N)ccc3N(Cc3cncn3C)C2)c1 (stereo not drawn)
100% | 95% | 7.26 | 7.70 | 8.47 | 34% | – | Cc1ccccc1CN(C1Cc2cc(C#N)ccc2N(Cc2cncn2C)C1)S(=O)(=O)c1cn(C)cn1 (stereo not drawn)
55% | 13% | – | – | 6.36 | – | – | Cn1cncc1CN1CC(N(Cc2ccc3ccccc3c2Br)S(=O)(=O)c2ccccn2)Cc2cc(C#N)ccc21 (stereo not drawn)
94% | 29% | 7.43 | 7.02 | – | 65% | 8.62 | CC(=O)N1CCC(CN(C2Cc3cc(C#N)ccc3N(Cc3cncn3C)C2)S(=O)(=O)c2ccccn2)CC1 (stereo not drawn)
26% | 0% | 6.34 | 5.77 | – | 7% | 6.05 | Cn1cncc1CN1CC(N(CC2CCN(C(=O)c3ccc(Cl)cc3)CC2)S(=O)(=O)c2ccccn2)Cc2cc(C#N)ccc21 (stereo not drawn)
100% | 93% | 7.35 | 7.25 | 8.52 | 42% | – | Cc1onc(-c2ccccc2)c1CN(C1Cc2cc(C#N)ccc2N(Cc2cncn2C)C1)S(=O)(=O)c1ccccn1 (stereo not drawn)
99% | 92% | 7.12 | 7.30 | 8.12 | 25% | – | COCCCN(C1Cc2cc(C#N)ccc2N(Cc2cncn2C)C1)S(=O)(=O)c1cn(C)cn1 (stereo not drawn)
99% | 20% | 7.80 | 7.60 | – | 82% | 9.10 | CCC(=O)N1CCC(CN(C2Cc3cc(C#N)ccc3N(Cc3cncn3C)C2)S(=O)(=O)c2ccccn2)CC1 (stereo not drawn)
98% | 60% | 7.17 | 7.19 | – | 95% | 9.19 | CCNC(=O)N1CCC(CN(C2Cc3cc(C#N)ccc3N(Cc3cncn3C)C2)S(=O)(=O)c2ccccn2)CC1 (stereo not drawn)
71% | 33% | < 5.30 | 5.30 | – | 30% | 7.38 | Cn1cncc1CN1CC(N(CC(=O)NC(C)(C)C)S(=O)(=O)c2ccc(F)cc2)Cc2cc(C#N)ccc21 (stereo not drawn)
95% | 12% | 7.10 | 6.16 | 8.19 | 63% | 8.52 | CCCC(=O)N1CCC(CN(C2Cc3cc(C#N)ccc3N(Cc3cncn3C)C2)S(=O)(=O)c2ccccn2)CC1 (stereo not drawn)
96% | 36% | 7.70 | 7.12 | 8.11 | 88% | 9.22 | Cn1cncc1CN1CC(N(CC2CCN(C(=O)CC(C)(C)C)CC2)S(=O)(=O)c2ccccn2)Cc2cc(C#N)ccc21 (stereo not drawn)
99% | 96% | 7.77 | 8.00 | 8.77 | 74% | – | Cn1cncc1CN1CC(N(CCn2cccc2)S(=O)(=O)c2ccccn2)Cc2cc(C#N)ccc21 (stereo not drawn)
98% | 98% | 7.38 | 7.42 | 8.59 | 56% | 9.30 | Cn1cnc(S(=O)(=O)N(Cc2ccc(-n3cccn3)cc2)C2Cc3cc(C#N)ccc3N(Cc3cncn3C)C2)c1 (stereo not drawn)
69% | 9% | 5.52 | 5.35 | 6.00 | 0% | – | Cn1cnc(S(=O)(=O)N(Cc2ccc3ccccc3c2Br)C2Cc3cc(C#N)ccc3N(Cc3cncn3C)C2)c1 (stereo not drawn)
99% | 45% | 7.21 | 7.30 | – | 93% | 9.05 | Cn1cncc1CN1CC(N(CC2CCN(S(C)(=O)=O)CC2)S(=O)(=O)c2ccccn2)Cc2cc(C#N)ccc21 (stereo not drawn)
100% | 93% | 7.29 | 7.00 | 8.42 | 4% | – | Cn1cncc1CN1CC(N(Cc2ccccn2)S(=O)(=O)c2ccccn2)Cc2cc(C#N)ccc21 (stereo not drawn)
80% | 27% | 6.12 | 5.51 | 8.30 | 2% | 8.10 | Cn1cncc1CN1CC(N(CC(=O)NC(C)(C)C)S(=O)(=O)c2nccn2C)Cc2cc(C#N)ccc21 (stereo not drawn)

Compound | inhibition (Plasmodium falciparum [1]) | inhibition (Plasmodium falciparum [2]) | pEC50 (Plasmodium falciparum [3]) | pEC50 (Plasmodium falciparum [4]) | pIC50 [5] | inhibition (Plasmodium falciparum [6]) | pIC50 [7]
CC(C)COC(=O)N1CCC(CN(C2Cc3cc(C#N)ccc3N(Cc3cncn3C)C2)S(=O)(=O)c2ccccn2)CC1 (stereo not drawn) | 100% | 12% | 7.21 | 7.21 | 7.60 | 88% | 8.85
CCOC(=O)N1CCC(CN(C2Cc3cc(C#N)ccc3N(Cc3cncn3C)C2)S(=O)(=O)c2ccccn2)CC1 (stereo not drawn) | 100% | 46% | 7.26 | 7.40 | 8.26 | 95% | 9.30
Cn1cncc1CN1CC(N(CC2CCN(C(=O)OC(C)(C)C)CC2)S(=O)(=O)c2ccccn2)Cc2cc(C#N)ccc21 (stereo not drawn) | 100% | 89% | – | 6.74 | 8.15 | 19% | –
